ChEMBL document CHEMBL3045797, “Isolation and identification of novel macrocyclic lactones from Streptomyces avermitilis NEAU1069 with acaricidal and nematocidal activity” (2010)

Assays:
Format in all cases: functional
Tetranychus urticae [1] = assay: Acaricidal activity against adult Tetranychus urticae (two-spotted spider mite) in leaves of cowpea plant assessed as number of unhatched eggs at 50 ug/mL at 25 degC measured after 10 days (reference value: 0%)
Tetranychus urticae [2] = assay: Acaricidal activity against adult Tetranychus urticae (two-spotted spider mite) in leaves of cowpea plant assessed as number of unhatched eggs at 100 ug/mL at 25 degC measured after 10 days (reference value: 0%)
Tetranychus urticae [3] = assay: Acaricidal activity against adult Tetranychus urticae (two-spotted spider mite) in leaves of cowpea plant assessed as mortality at 10 ug/mL at 25 degC measured after 3 days (reference value: 0%); conditions: 72 h
Tetranychus urticae [4] = assay: Acaricidal activity against adult Tetranychus urticae (two-spotted spider mite) in leaves of cowpea plant assessed as mortality at 2 ug/mL at 25 degC measured after 3 days (reference value: 0%); conditions: 72 h
Tetranychus urticae [5] = assay: Acaricidal activity against adult Tetranychus urticae (two-spotted spider mite) in leaves of cowpea plant assessed as mortality at 30 ug/mL at 25 degC measured after 3 days (reference value: 0%); conditions: 72 h
Tetranychus urticae [6] = assay: Acaricidal activity against adult Tetranychus urticae (two-spotted spider mite) in leaves of cowpea plant assessed as mortality at 50 ug/mL at 25 degC measured after 3 days (reference value: 0%); conditions: 72 h
Tetranychus urticae [7] = assay: Acaricidal activity against adult Tetranychus urticae (two-spotted spider mite) in leaves of cowpea plant assessed as mortality at 100 ug/mL at 25 degC measured after 3 days (reference value: 0%); conditions: 72 h
Caenorhabditis elegans [8] = assay: Nematocidal activity against Caenorhabditis elegans assessed as immobilized rate at 2 ug/mL at 25 degC for 15 hr (reference value: 5.3 to 6.8%)
Caenorhabditis elegans [9] = assay: Nematocidal activity against Caenorhabditis elegans assessed as immobilized rate at 10 ug/mL at 25 degC for 15 hr (reference value: 5.3 to 6.8%)
Summary of the method: (§1)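 Compounds were prepared as 0.1% MeOH solutions and diluted 10-fold in water to give 100 μg/mL test solutions. Immobilized and total C. elegans were counted under a stereomicroscope. Result is % immobilized of all nematodes tested.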

Caenorhabditis elegans [10] = assay: Nematocidal activity against Caenorhabditis elegans assessed as immobilized rate at 30 ug/mL at 25 degC for 15 hr (reference value: 5.3 to 6.8%)
Caenorhabditis elegans [11] = assay: Nematocidal activity against Caenorhabditis elegans assessed as immobilized rate at 50 ug/mL at 25 degC for 15 hr (reference value: 5.3 to 6.8%); summary of the method: as §1
Caenorhabditis elegans [12] = assay: Nematocidal activity against Caenorhabditis elegans assessed as immobilized rate at 100 ug/mL at 25 degC for 15 hr (reference value: 5.3 to 6.8%); summary of the method: as §1
Tetranychus urticae [13] = assay: Acaricidal activity against adult Tetranychus urticae (two-spotted spider mite) in leaves of cowpea plant assessed as number of unhatched eggs at 2 ug/mL at 25 degC measured after 10 days (reference value: 0%)
Tetranychus urticae [14] = assay: Acaricidal activity against adult Tetranychus urticae (two-spotted spider mite) in leaves of cowpea plant assessed as number of unhatched eggs at 10 ug/mL at 25 degC measured after 10 days (reference value: 0%)
Tetranychus urticae [15] = assay: Acaricidal activity against adult Tetranychus urticae (two-spotted spider mite) in leaves of cowpea plant assessed as number of unhatched eggs at 30 ug/mL at 25 degC measured after 10 days (reference value: 0%)

Row | Compound | Activity (Tetranychus urticae [1]) | Activity (Tetranychus urticae [2]) | mortality at 10 µg/mL (Tetranychus urticae [3]) | mortality at 2 µg/mL (Tetranychus urticae [4]) | mortality at 30 µg/mL (Tetranychus urticae [5]) | mortality at 50 µg/mL (Tetranychus urticae [6]) | mortality at 100 µg/mL (Tetranychus urticae [7]) | Activity (Caenorhabditis elegans [8]) | Activity (Caenorhabditis elegans [9]) | Activity (Caenorhabditis elegans [10]) | Activity (Caenorhabditis elegans [11]) | Activity (Caenorhabditis elegans [12]) | Activity (Tetranychus urticae [13]) | Activity (Tetranychus urticae [14]) | Activity (Tetranychus urticae [15])
1 | C/C1=C\C[C@@H]2C[C@@H](C[C@]3(C[C@@H](O)[C@H](C)[C@@H](C4CCCCC4)O3)O2)OC(=O)c2cc(C)c(O)cc2/C=C/C=C/[C@H](C)[C@@H]1O | 43.7% | 59.8% | 75.6% | 43.9% | 96.4% | 100% | 100% | 43.7% | 92.7% | 100% | 100% | 100% | 0% | 13.9% | 23.5%
2 | C/C1=C\C[C@@H]2C[C@@H](C[C@]3(C=C[C@H](C)[C@@H](C4CCCCC4)O3)O2)OC(=O)c2cc(C)c(O)cc2/C=C/C=C/[C@H](C)[C@@H]1O | 37.6% | 56.7% | 77.1% | 45.2% | 92.5% | 100% | 100% | 13.5% | 49.2% | 81.4% | 100% | 100% | 0% | 12.1% | 19.8%
3 | CO[C@H]1C[C@H](O[C@H]2[C@H](C)O[C@@H](O[C@@H]3/C(C)=C/C[C@@H]4C[C@@H](C[C@]5(C=C[C@H](C)[C@@H](C6CCCCC6)O5)O4)OC(=O)[C@@H]4C=C(C)[C@@H](O)[C@H]5OC/C(=C\C=C\[C@@H]3C)[C@]54O)C[C@@H]2OC)O[C@@H](C)[C@@H]1O [DORAMECTIN] | 21.5% | 47.4% | 62.9% | 26.8% | 86.5% | 100% | 100% | 45.3% | 86.5% | 100% | 100% | 100% | 0% | 0% | 8.9%
